Measured values as given in ChEMBL document CHEMBL4024748, “Development of Potent Type I Protein Arginine Methyltransferase (PRMT) Inhibitors of Leukemia Cell Proliferation” (J Med Chem, 2017).
The source made the active and inactive calls. No cut-off for these calls is given here.

Tests used:
THP-1 = assay: Cytotoxicity against human THP1 cells assessed as decrease in cell viability after 96 hrs by Cell-Titer Glo assay; type: functional, cell-based
Summary of the method: (§1)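 Cells kept at 37°C, 5% CO2, exposed to compound or DMSO control for 96 h. Viability read by CellTiter-Glo luminescence after 2 min shaking to lyse and 10 min at room temperature. Triplicate wells, normalised to control cells. For long-term growth, log-phase seeding densities; cells counted and replated to the starting density with fresh compound on days 4 and 8.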

[1] = target: Histone-lysine N-methyltransferase PRDM9 (Homo sapiens) (UniProt Q9NQV7); assay: Inhibition of PRDM9 (unknown origin) at 100 uM incubated for 15 mins followed by substrate addition measured after 60 mins by AlphaLisa method
Histone-lysine N-methyltransferase PRDM9 (Homo sapiens), sequence (Q9NQV7 whole entry): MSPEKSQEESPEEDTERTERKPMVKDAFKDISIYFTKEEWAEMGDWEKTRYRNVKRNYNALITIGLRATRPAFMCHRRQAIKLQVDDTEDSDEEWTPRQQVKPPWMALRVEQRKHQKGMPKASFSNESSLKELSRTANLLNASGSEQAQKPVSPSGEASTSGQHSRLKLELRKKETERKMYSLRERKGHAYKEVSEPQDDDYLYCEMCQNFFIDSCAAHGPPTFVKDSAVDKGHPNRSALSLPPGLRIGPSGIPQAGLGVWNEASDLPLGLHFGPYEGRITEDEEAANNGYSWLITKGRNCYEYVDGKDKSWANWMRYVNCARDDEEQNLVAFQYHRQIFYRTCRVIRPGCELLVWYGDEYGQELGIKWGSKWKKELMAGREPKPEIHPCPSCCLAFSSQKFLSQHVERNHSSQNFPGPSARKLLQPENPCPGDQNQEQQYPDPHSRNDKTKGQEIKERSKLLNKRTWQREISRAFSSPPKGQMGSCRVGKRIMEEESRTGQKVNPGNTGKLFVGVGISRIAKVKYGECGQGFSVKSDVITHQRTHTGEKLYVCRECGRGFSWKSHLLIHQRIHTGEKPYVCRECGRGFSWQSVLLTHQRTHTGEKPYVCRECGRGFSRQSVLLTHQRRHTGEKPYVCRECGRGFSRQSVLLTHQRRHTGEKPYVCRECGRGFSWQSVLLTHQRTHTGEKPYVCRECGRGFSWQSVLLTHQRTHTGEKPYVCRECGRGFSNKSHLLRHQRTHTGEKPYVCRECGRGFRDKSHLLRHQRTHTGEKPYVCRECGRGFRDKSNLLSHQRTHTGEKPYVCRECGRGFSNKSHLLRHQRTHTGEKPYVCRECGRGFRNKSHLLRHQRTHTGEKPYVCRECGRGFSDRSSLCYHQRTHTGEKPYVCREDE
Summary of the method: (§2)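 AlphaLISA. Enzyme and substrate in 1x assay buffer, compound at 1% DMSO final. Enzyme preincubated with compound 15 min at room temperature, then substrate added. Reaction 60 min at room temperature, then bead mix added and incubated 60 min under subdued light before signal read.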

[2] = Cytotoxicity against human RCTEC cells assessed as decrease in cell viability at 6.25 to 25 uM after 96 hrs by Cell-Titer Glo assay; type: cell-based
Summary of the method: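 Normal HUV-EC-C, MRC-5 and RCTEC cells at 37°C, 5% CO2, given compound or DMSO control for 96 h. Viability by CellTiter-Glo luminescence after 2 min shaking and 10 min at room temperature. Triplicate wells, normalised to control cells.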

MV4-11 [3] = assay: Downregulation of HOXA10 mRNA levels in human MV4-11 cells by qRT-PCR analysis; type: functional, cell-based
Summary of the method: (§3)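 MV4-11 cells treated with compound. mRNA measured by SYBR Green qRT-PCR with B2M as internal control. Fold change from ΔΔCt. Samples run in triplicate, mean ± SD.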

[4] = target: Histone-lysine N-methyltransferase SUV39H1 (Homo sapiens) (UniProt O43463); assay: Inhibition of SUV39H1 (unknown origin) at 50 uM incubated for 15 mins followed by substrate addition measured after 60 mins by AlphaLisa method
Histone-lysine N-methyltransferase SUV39H1 (Homo sapiens), sequence (O43463 whole entry): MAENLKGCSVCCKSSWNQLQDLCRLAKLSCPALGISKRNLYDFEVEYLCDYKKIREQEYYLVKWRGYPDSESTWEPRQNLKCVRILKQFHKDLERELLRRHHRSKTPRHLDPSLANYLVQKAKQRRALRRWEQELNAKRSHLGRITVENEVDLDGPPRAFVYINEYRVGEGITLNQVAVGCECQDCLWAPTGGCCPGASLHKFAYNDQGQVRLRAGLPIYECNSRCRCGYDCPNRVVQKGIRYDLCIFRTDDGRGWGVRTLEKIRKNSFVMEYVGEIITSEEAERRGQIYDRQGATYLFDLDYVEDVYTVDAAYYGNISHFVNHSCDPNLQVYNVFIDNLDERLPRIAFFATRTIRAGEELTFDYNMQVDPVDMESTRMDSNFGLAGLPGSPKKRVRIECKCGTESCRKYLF
Summary of the method: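 SUV39H1 AlphaLISA at 50 and 100 µM compound, 1% DMSO final. Enzyme preincubated 15 min at room temperature, substrate reaction 60 min at RT. Bead mix then added for 60 min at RT in subdued light before signal collection.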

[5] = target: Histone-lysine N-methyltransferase EZH2 (Homo sapiens) (UniProt Q15910); assay: Inhibition of EZH2 (unknown origin) at 50 uM incubated for 15 mins followed by substrate addition measured after 60 mins by radioisotope assay
Histone-lysine N-methyltransferase EZH2 (Homo sapiens), sequence (Q15910 whole entry, looked up): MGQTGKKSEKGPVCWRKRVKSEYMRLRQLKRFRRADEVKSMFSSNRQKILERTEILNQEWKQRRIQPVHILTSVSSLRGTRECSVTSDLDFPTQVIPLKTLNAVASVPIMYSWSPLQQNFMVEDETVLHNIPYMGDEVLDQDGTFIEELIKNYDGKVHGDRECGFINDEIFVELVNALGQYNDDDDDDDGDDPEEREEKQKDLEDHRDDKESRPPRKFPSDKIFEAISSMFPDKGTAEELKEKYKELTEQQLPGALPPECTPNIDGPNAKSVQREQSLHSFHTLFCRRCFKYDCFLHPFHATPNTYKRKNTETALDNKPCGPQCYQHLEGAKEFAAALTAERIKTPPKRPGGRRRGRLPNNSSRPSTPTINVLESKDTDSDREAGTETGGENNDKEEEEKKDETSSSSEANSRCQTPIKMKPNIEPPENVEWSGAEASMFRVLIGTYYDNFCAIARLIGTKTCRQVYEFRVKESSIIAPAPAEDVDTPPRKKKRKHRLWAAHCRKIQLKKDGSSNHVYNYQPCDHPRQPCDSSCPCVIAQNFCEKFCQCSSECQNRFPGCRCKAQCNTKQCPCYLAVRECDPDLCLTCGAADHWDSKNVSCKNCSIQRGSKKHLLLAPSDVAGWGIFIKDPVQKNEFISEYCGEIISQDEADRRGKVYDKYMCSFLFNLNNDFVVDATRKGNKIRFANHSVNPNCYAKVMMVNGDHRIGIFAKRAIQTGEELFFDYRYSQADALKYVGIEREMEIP

MV4-11 [6] = assay: Cell cycle arrest in human MV4-11 cells assessed as accumulation at G1 phase after 72 hrs by propidium iodide staining-based flow cytometry; type: functional
Summary of the method: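 MV4-11 cells in 6-well plates with compound or DMSO control, harvested at 72 h. Fixed overnight in 70% ethanol at 4°C, washed with PBS, stained 30 min at room temperature with propidium iodide/RNase buffer, analysed by flow cytometry. Mean ± SD of three replicates.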

RCH-ACV = assay: Cytotoxicity against human RCH-ACV cells assessed as decrease in cell viability after 96 hrs by Cell-Titer Glo assay; type: functional, cell-based; summary of the method: as §1
[7] = target: Protein arginine N-methyltransferase 6 (Homo sapiens, UniProt Q96LA8); assay: Inhibition of PRMT6 in human MV411 cells assessed as reduction in H3R2me2a levels after 48 hrs by Western blot analysis; type: cell-based
Summary of the method: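 MV4-11 cells (37°C, 5% CO2) exposed to compound for 48 h across a range of doses. Histone H3R2 asymmetric dimethylation read by western blot. Membranes blocked in 5% milk/PBST, primary antibody overnight at 4°C, then 1:10000 HRP donkey anti-rabbit secondary for 1 h.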

MV4-11 [8] = assay: Downregulation of HOXA9 mRNA levels in human MV4-11 cells by qRT-PCR analysis; type: functional, cell-based; summary of the method: as §3
KMS-11 = assay: Cytotoxicity against human KMS11 cells assessed as decrease in cell viability after 96 hrs by Cell-Titer Glo assay; type: functional, cell-based; summary of the method: as §1
[9] = target: T1, DNMT3A2/3L complex (Homo sapiens) (UniProt Q9Y6K1+Q9UJW3); assay: Inhibition of DNMT3A/3L (unknown origin) at 100 uM incubated for 15 mins followed by substrate addition measured after 60 mins by radioisotope assay; type: protein-complex assay
T1 sequence (Q9UJW3 whole entry, looked up): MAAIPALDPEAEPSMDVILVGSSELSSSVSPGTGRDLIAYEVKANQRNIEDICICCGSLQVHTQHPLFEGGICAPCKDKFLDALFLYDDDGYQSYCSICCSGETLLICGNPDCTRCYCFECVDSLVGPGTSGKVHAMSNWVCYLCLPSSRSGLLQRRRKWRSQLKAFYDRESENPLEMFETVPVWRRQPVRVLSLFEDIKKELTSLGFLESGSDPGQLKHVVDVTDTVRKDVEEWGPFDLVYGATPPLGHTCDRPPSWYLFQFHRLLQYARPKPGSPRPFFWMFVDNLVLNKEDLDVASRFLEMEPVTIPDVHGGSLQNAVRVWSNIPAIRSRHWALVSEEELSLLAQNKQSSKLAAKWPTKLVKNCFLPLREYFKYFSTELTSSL
T1 sequence (Q9Y6K1 whole entry, looked up): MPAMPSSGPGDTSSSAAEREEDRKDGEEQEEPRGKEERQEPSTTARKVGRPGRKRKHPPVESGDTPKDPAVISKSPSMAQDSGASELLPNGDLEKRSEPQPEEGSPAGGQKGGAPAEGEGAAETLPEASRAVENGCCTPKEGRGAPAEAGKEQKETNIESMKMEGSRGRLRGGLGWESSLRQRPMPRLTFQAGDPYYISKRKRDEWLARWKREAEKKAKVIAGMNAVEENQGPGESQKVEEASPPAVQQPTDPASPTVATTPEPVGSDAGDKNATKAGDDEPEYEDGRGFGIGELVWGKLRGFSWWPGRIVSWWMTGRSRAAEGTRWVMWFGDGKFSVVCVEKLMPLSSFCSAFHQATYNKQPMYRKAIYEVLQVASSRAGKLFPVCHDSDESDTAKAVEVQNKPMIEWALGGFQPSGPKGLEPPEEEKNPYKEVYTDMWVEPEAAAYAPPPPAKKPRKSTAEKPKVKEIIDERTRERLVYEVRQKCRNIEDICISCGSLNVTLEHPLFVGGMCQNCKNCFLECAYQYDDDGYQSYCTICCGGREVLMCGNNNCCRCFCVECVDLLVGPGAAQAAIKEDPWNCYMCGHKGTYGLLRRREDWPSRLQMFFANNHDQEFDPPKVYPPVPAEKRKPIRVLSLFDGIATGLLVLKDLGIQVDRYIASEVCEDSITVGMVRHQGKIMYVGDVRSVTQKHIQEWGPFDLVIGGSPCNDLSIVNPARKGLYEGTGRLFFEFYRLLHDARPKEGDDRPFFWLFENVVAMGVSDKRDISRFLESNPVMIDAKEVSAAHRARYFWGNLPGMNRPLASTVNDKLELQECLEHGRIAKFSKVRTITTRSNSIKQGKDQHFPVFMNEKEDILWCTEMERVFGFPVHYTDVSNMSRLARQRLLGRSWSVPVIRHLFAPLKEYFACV

[10] = target: Protein arginine N-methyltransferase 3 (Homo sapiens, UniProt O60678); assay: Inhibition of PRMT3 (unknown origin) incubated for 15 mins followed by substrate addition measured after 60 mins by AlphaLisa method; summary of the method: as §2
[11] = target: Protein arginine N-methyltransferase 1 (Rattus norvegicus) (UniProt Q63009); assay: Binding affinity to rat His-tagged PRMT1 (11 to 353 residues) expressed in Escherichia coli BL21(DE3) at 200 uM by 1D 1H CPMG-NMR spectroscopic method
Summary of the method: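 Rat PRMT1 (11–353), N-His6, expressed in E. coli BL21(DE3) with 0.4 mM IPTG at 16°C. Purified by Ni affinity and Superdex200. NMR used 5 µM PRMT1 in phosphate buffer pH 7.4 (20 mM NaH2PO4, 20 mM Na2HPO4, 100 mM NaCl) in D2O. Ligand at 200 µM in 5% DMSO-d6. CPMG run with 5, 2 and 1 µM PRMT1, plus STD.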

MV4-11 [12] = assay: Antiproliferative activity against human MV4-11 cells assessed as decrease in cell viability measured at day 8 by Cell-Titer Glo assay; type: functional, cell-based; conditions: MV4-11, 192 h; summary of the method: as §1
MV4-11 [13] = assay: Induction of apoptosis in human MV4-11 cells after 96 hrs by annexin V-FITC/propidium iodide staining-based flow cytometric method; type: functional, cell-based
Summary of the method: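 MV4-11 cells in 6-well plates with compound or DMSO control, harvested at 96 h. Stained with an Annexin V-FITC apoptosis detection kit and analysed by flow cytometry. Mean ± SD of three replicates.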

MV4-11 [14] = assay: Antiproliferative activity against human MV4-11 cells assessed as decrease in cell viability measured at day 4 by Cell-Titer Glo assay; type: functional, cell-based; conditions: MV4-11, 96 h; summary of the method: as §1
REH = assay: Cytotoxicity against human REH cells assessed as decrease in cell viability after 96 hrs by Cell-Titer Glo assay; type: functional, cell-based; summary of the method: as §1
[15] = target: Histone-arginine methyltransferase CARM1 (Homo sapiens, UniProt Q86X55); assay: Inhibition of PRMT4 (unknown origin) incubated for 15 mins followed by substrate addition measured after 60 mins by AlphaLisa method
Histone-arginine methyltransferase CARM1, sequence (Q86X55 whole entry): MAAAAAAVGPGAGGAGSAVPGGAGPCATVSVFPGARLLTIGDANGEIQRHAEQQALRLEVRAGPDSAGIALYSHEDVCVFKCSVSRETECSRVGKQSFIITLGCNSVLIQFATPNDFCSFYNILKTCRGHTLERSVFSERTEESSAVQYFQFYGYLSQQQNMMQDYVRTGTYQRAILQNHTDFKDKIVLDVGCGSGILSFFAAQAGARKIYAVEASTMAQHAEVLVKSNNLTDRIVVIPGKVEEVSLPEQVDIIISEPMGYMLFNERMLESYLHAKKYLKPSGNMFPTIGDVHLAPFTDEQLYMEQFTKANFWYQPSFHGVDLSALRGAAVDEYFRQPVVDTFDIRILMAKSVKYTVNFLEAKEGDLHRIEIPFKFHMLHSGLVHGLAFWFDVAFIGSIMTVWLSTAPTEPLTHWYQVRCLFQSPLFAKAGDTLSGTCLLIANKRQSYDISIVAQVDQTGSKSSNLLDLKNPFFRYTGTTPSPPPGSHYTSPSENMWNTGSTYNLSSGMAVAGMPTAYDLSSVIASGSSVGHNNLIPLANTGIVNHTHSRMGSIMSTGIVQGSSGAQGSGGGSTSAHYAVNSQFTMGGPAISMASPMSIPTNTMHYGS
Summary of the method: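 Enzyme preincubated with compound for 15 min at room temperature in 1x assay buffer (final DMSO 1%), then substrate added. The reaction ran for 60 min at room temperature. AlphaLISA bead mix was then added and incubated for 60 min at room temperature in subdued light. The luminescent signal was read and IC50 derived by curve fitting.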

[16] = target: Histone acetyltransferase KAT2A (Homo sapiens) (UniProt Q92830); assay: Inhibition of GCN5 (unknown origin) at 100 uM incubated for 15 mins followed by substrate addition measured after 60 mins by radioisotope assay
Histone acetyltransferase KAT2A (Homo sapiens), sequence (Q92830 2-837 limits assumed): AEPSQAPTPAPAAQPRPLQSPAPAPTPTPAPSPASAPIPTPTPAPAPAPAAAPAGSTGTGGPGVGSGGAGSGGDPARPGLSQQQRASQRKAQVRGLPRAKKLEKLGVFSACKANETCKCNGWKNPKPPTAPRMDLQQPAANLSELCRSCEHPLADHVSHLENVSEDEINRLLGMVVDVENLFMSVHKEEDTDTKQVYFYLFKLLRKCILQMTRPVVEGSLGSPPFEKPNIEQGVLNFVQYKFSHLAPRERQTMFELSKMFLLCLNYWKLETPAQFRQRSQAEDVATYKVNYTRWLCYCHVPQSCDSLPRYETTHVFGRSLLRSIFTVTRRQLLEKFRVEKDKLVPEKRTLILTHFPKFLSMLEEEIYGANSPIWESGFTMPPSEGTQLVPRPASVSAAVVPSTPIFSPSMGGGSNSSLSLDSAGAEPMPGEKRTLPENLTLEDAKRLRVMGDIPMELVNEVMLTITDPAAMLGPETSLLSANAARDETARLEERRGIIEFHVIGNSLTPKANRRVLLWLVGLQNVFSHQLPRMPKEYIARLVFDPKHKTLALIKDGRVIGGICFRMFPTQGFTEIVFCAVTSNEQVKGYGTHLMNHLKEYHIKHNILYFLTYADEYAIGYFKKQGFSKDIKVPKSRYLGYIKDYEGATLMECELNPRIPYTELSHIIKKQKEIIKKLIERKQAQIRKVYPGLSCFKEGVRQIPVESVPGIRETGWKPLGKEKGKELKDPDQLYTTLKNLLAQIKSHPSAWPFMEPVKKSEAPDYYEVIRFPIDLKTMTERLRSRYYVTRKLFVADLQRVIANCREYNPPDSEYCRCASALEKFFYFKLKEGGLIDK

[17] = target: Histone-lysine N-methyltransferase PRDM9 (Homo sapiens) (UniProt Q9NQV7); assay: Inhibition of PRDM9 (unknown origin) at 50 uM incubated for 15 mins followed by substrate addition measured after 60 mins by AlphaLisa method; summary of the method: as §2
[18] = target: T1, DNMT3A2/3L complex (Homo sapiens); assay: Inhibition of DNMT3A/3L (unknown origin) at 50 uM incubated for 15 mins followed by substrate addition measured after 60 mins by radioisotope assay; type: protein-complex assay

inhibition [1]: Active
inhibition [4]: Active
inhibition [5]: Active
inhibition [7]: Dose-dependent effect
inhibition [9]: Active
IC50 [10]: 22 nM
Activity [11]: Active
IC50 (MV4-11 [12]): 3210 nM
IC50 (MV4-11 [14]): 4550 nM
IC50 [15]: 63 nM
inhibition [16]: Active
inhibition [17]: Active
inhibition [18]: Active
Compound: CN(CCN)Cc1ccccc1Sc1ccccc1Cl
Activity (THP-1): Dose-dependent effect
Activity [2]: Non-Toxic
Activity (MV4-11 [3]): Dose-dependent effect
Activity (MV4-11 [6]): Dose-dependent effect
Activity (RCH-ACV): Dose-dependent effect
Activity (MV4-11 [8]): Dose-dependent effect
Activity (KMS-11): Dose-dependent effect
Activity (MV4-11 [13]): Dose-dependent effect
Activity (REH): Dose-dependent effect
